Source: ChEMBL document CHEMBL5032512, “A Photohormone for Light-Dependent Control of PPARα in Live Cells” (J Med Chem, 2021)
pEC50: −log10 of the molar value. The source made the active and inactive calls. The calls are words filed in the database; no cut-off is given here.

Columns and labels:
[1] = molecular target: T1, Peroxisome proliferator-activated receptor delta (Homo sapiens) (UniProt Q03181); assay: Agonist activity at Gal4-fused human PPARdelta LBD transfected in HEK293T cells assessed as maximal relative activation incubated for 14 to 16 hrs by dual-Glo luciferase assay relative to L165,041; assay type: cell-based; details: time 14-16 hrs
T1 sequence (whole entry): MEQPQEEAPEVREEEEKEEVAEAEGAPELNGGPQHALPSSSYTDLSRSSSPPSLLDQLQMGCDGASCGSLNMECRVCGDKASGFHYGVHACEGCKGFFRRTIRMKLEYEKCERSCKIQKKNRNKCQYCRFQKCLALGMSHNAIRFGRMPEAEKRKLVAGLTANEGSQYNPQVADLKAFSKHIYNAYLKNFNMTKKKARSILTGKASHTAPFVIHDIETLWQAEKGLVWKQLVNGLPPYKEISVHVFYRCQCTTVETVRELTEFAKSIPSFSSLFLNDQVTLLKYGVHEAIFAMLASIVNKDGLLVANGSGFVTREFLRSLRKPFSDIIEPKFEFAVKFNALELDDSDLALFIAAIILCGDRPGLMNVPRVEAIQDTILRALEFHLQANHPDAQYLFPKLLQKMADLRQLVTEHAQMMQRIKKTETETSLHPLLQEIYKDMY
Method in brief: (§1)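 HEK293T cells transiently transfected with pFR-Luc, pRL-SV40 and Gal4 fusion of human PPAR hinge region plus LBD. Compound added 5 h later in Opti-MEM with 0.1% DMSO, then left overnight (14−16 h). Dual-Glo firefly/Renilla luciferase read, giving RLU. Fold activation is taken against the DMSO control. Max relative activation is set against 1 μM GW7647 (α) or L165,041 (δ). EC50 from a four-parameter fit. Duplicates, ≥3 independent runs.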

[2] = molecular target: T2, Peroxisome proliferator-activated receptor delta (Homo sapiens, UniProt Q03181); assay: Agonist activity at Gal4-fused human PPARdelta LBD transfected in HEK293T cells assessed as transcriptional activation incubated for 14 to 16 hrs by dual-Glo luciferase assay; assay type: cell-based; method in brief: as §1
T2 sequence (Q03181 whole entry): T1 sequence (whole entry)

[3] = molecular target: T3, Peroxisome proliferator-activated receptor alpha (Homo sapiens) (UniProt Q07869); assay: Agonist activity at Gal4-fused human PPARalpha LBD transfected in HEK293T cells assessed as maximal relative activation incubated for 14 to 16 hrs by dual-Glo luciferase assay relative to GW7647; assay type: cell-based; details: time 14-16 hrs; method in brief: as §1
T3 sequence (whole entry): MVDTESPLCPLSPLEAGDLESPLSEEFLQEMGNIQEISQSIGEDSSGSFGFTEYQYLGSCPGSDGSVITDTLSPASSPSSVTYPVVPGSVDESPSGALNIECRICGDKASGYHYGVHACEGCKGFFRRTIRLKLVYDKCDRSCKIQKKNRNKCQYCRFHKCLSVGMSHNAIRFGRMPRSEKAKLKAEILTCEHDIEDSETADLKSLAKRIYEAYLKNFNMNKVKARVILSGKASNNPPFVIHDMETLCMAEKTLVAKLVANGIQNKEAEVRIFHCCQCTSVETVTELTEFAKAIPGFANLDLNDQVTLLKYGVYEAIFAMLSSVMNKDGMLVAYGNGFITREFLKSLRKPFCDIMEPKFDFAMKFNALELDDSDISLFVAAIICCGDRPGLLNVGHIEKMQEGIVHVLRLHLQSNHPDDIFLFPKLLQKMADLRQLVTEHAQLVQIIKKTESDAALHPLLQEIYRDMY

[4] = molecular target: T4, Peroxisome proliferator-activated receptor alpha (Homo sapiens, UniProt Q07869); assay: Agonist activity at Gal4-fused human PPARalpha LBD transfected in HEK293T cells assessed as transcriptional activation incubated for 14 to 16 hrs by dual-Glo luciferase assay; assay type: cell-based; method in brief: as §1
T4 sequence (Q07869 whole entry): T3 sequence (whole entry)

[5] = molecular target: T5, Peroxisome proliferator-activated receptor gamma (Homo sapiens, UniProt P37231); assay: Agonist activity at Gal4-fused human PPARgamma LBD transfected in HEK293T cells assessed as transcriptional activation incubated for 14 to 16 hrs by dual-Glo luciferase assay; assay type: cell-based
T5 sequence (P37231 whole entry): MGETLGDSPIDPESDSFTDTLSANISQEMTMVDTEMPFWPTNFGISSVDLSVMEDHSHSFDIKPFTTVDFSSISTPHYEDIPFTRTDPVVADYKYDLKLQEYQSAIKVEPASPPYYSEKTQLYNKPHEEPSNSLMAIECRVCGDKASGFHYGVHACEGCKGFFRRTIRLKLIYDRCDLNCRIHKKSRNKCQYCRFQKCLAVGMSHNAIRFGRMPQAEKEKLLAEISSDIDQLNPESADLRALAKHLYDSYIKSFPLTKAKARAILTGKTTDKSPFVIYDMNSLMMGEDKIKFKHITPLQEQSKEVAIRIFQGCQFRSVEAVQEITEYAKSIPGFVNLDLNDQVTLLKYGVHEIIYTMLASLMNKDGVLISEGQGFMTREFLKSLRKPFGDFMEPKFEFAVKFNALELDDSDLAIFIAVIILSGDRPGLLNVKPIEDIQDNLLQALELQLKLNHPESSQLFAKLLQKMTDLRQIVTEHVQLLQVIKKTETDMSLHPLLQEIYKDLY

[6] = Photostability of compound assessed as photochemical switch by measuring trans-isoform at 50 uM incubated for 8 hrs followed by irradiation with 460 nm UV light for 3 mins by HPLC analysis; assay type: physicochemical
[7] = molecular target: T3, Peroxisome proliferator-activated receptor alpha (Homo sapiens); assay: Agonist activity at human Gal4-PPARalpha transfected in HEK293T cells assessed as increase in mCherry fluorescence at 10 nM incubated for 8 hrs followed by irradiation with 365 nm UV light for 3 mins by fluorescence microscopic analysis; assay type: cell-based
Method in brief: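 Live HEK293T cells carrying UAS-mCherry-NLS plus Gal4-PPARα-LBD were treated with compound in 0.1% DMSO. mCherry read (ex 585, em 610 nm) hourly from 8 to 24 h and at 36 h. At 8 h, isomers switched by 3 min illumination at 365 or 460 nm. cis state held by Cell DISCO. Fold intensity against DMSO. n = 3.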

[8] = molecular target: T3, Peroxisome proliferator-activated receptor alpha (Homo sapiens); assay: Agonist activity at human Gal4-PPARalpha transfected in HEK293T cells assessed as increase in mCherry fluorescence at 10 nM incubated for 40 hrs by fluorescence microscopic analysis; assay type: cell-based
Method in brief: (§2)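 HEK293T cells transfected separately with UAS-mCherry-NLS plus Gal4-PPARα-LBD, or […]-GFP plus Gal4-PPARδ-LBD. Cells pooled 5 h later and reseeded with compound in 0.1% DMSO. cis form preirradiated 3 min at 365 nm, then held with 75 ms 370 nm pulses every 15 s. Microscope images taken at 40 h. Integrated density set against 1 μM reference agonist. Duplicates, two independent runs.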

[9] = molecular target: T3, Peroxisome proliferator-activated receptor alpha (Homo sapiens); assay: Agonist activity at human Gal4-PPARalpha transfected in HEK293T cells assessed as increase in mCherry fluorescence at 300 nM incubated for 40 hrs by fluorescence microscopic analysis; assay type: cell-based; details: filed as agonist; method in brief: as §2
[10] = molecular target: T1, Peroxisome proliferator-activated receptor delta (Homo sapiens); assay: Agonist activity at human Gal4-PPARdelta transfected in HEK293T cells assessed as increase in eGFP fluorescence at 300 nM incubated for 40 hrs by fluorescence microscopic analysis; assay type: cell-based; method in brief: as §2
[11] = Photostability of compound assessed as photochemical switch by measuring cis-isoform at 50 uM incubated for 8 hrs followed by irradiation with 365 nm UV light for 3 mins by HPLC analysis; assay type: physicochemical

Row | SMILES | max activation [1] | pEC50 [2] | max activation ([3]; filed as agonist) | pEC50 [4] | max activation ([1]; filed as agonist) | max activation [3] | pEC50 [5] | Stability [6] | Activity [7] | Activity [8] | Activity [9] | Activity [10] | Stability [11]
1 | CC(C)(Oc1ccc(CCOc2ccc(/N=N\c3ccccc3)cc2C(F)(F)F)cc1)C(=O)O | 37% | 6.51 | 42% | 7.15 | – | – | – | – | – | – | – | – | –
2 | CC(C)(Oc1ccc(CCOc2ccc(/N=N/c3ccccc3)cc2)cc1)C(=O)O | – | 5.66 | – | 5.96 | 61% | 31% | 5.57 | – | – | – | – | – | –
3 | Cc1ccc(/N=N/c2ccc(OCCc3ccc(OC(C)(C)C(=O)O)cc3)c(C)c2)cc1 | – | 6.92 | – | 7.44 | 47% | 34% | 5.64 | – | – | – | – | – | –
4 | Cc1ccc(/N=N\c2ccc(OCCc3ccc(OC(C)(C)C(=O)O)cc3)c(Cl)c2)cc1 | 35% | 6.42 | 41% | 6.54 | – | – | – | Stable | – | – | – | – | –
5 | CC(C)(Oc1ccc(COc2ccc(/N=N/c3ccccc3)cc2)cc1)C(=O)O | – | 5.55 | 40% | 5.43 | 40% | – | – | – | – | – | – | – | –
6 | CC(C)(Oc1ccc(CCOc2ccc(/N=N/c3ccccc3)cc2C(F)(F)F)cc1)C(=O)O | – | 6.85 | 46% | 8.05 | 45% | – | – | – | – | – | – | – | –
7 | CC(C)(Oc1ccc(CCOc2ccc(/N=N\c3ccc(Cl)cc3)cc2)cc1)C(=O)O | 28% | 5.09 | – | 5.96 | – | 24% | < 5.00 | – | – | – | – | – | –
8 | Cc1ccc(/N=N\c2ccc(OCCc3ccc(OC(C)(C)C(=O)O)cc3)cc2)cc1 | 31% | 5.42 | – | 5.96 | – | 22% | < 5.00 | – | – | – | – | – | –
9 | CC(C)(Oc1ccc(CCOc2ccc(/N=N/c3ccc(Cl)cc3)cc2)cc1)C(=O)O | 39% | 5.10 | – | 6.10 | – | 26% | 5.49 | – | – | – | – | – | –
10 | Cc1cc(/N=N\c2ccccc2)ccc1OCCc1ccc(OC(C)(C)C(=O)O)cc1 | – | 5.52 | 43% | 6.62 | 41% | – | – | Stable | inactive | inactive | Active | inactive | –
11 | Cc1ccc(/N=N\c2ccc(OCCc3ccc(OC(C)(C)C(=O)O)cc3)c(C)c2)cc1 | 32% | 6.10 | – | 6.19 | – | 26% | 5.92 | – | – | – | – | – | –
12 | Cc1ccc(/N=N\c2ccc(OCCc3ccc(OC(C)(C)C(=O)O)cc3)c(C(F)(F)F)c2)cc1 | – | 6.39 | 41% | 6.72 | 40% | – | 5.89 | – | – | – | – | – | –
13 | CC(C)(Oc1ccc(CCOc2ccc(/N=N\c3ccccc3)cc2)cc1)C(=O)O | 34% | 5.22 | – | 6.10 | – | 29% | 5.22 | – | – | – | – | – | –
14 | Cc1ccc(/N=N/c2ccc(OCCc3ccc(OC(C)(C)C(=O)O)cc3)c(C(F)(F)F)c2)cc1 | – | 6.95 | 87% | 7.15 | 43% | – | 5.92 | – | – | – | – | – | –
15 | CC(C)c1ccc(/N=N\c2ccc(OCCc3ccc(OC(C)(C)C(=O)O)cc3)cc2)cc1 | 22% | 5.47 | – | 6.55 | – | 19% | – | – | – | – | – | – | –
16 | CC(C)c1ccc(/N=N/c2ccc(OCCc3ccc(OC(C)(C)C(=O)O)cc3)cc2)cc1 | – | 5.75 | – | 6.33 | 40% | 25% | – | – | – | – | – | – | –
17 | CC(C)(Oc1ccc(CCOc2ccc(/N=N/c3ccccc3)cc2Cl)cc1)C(=O)O | – | 6.62 | 49% | 7.54 | 46% | – | 6.09 | – | – | – | – | – | –
18 | CC(C)(Oc1ccc(CCOc2ccc(/N=N\c3ccccc3)cc2Cl)cc1)C(=O)O | – | 6.46 | 45% | 7.40 | 44% | – | 6.04 | – | – | – | – | – | –
19 | Cc1ccc(/N=N/c2ccc(OCCc3ccc(OC(C)(C)C(=O)O)cc3)c(Cl)c2)cc1 | – | 6.92 | 76% | 7.40 | 65% | – | – | – | – | – | – | – | Stable
20 | CC(C)(Oc1ccc(COc2ccc(/N=N\c3ccccc3)cc2)cc1)C(=O)O | 26% | 5.39 | – | 5.46 | – | 28% | – | – | – | – | – | – | –
